Test results taken from PMC11350598 (JACS Au, 2024).
Where two headings read alike, the source gives them in different places. Marks after values point to notes of the source that are not given here.

Legend:
[1] = test system: wild-type (AF) A. ferrooxidans cells; experiment: Metal recovery from porphyry molybdenite processing concentrate; assay type: cell-based; settings: for binding during reactions with process concentrate: data not shown; for efficiency of recovery: diluted acidic wastewater from molybdenite processing, pH 1.6
Outline: (§1)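 Wild-type *A. ferrooxidans* and strains engineered to (over)express wild-type (AFWP) or mutant (AFMP) ModA/WtpA oxyanion-binding protein (AFE_1498) were each reacted with diluted acidic wastewater from the washing and extraction steps of porphyry molybdenite processing. The wastewater held molybdenum and rhenium as major components, at pH 1.6. Mo and Re recovery efficiency after binding was compared with wild-type cells.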

[2] = test system: AFMP cells; experiment: as above; assay type: cell-based, A. ferrooxidans; settings: for binding during reactions with process concentrate: data not shown; for efficiency of recovery: diluted acidic wastewater from molybdenite processing
Outline: as §1

[3] = cited from earlier work
[4] = target: wild-type ModA/WtpA protein; experiment: Quenching of intrinsic tryptophan fluorescence, Langmuir isotherm fit; assay type: binding, A. ferrooxidans; settings: read-out: dissociation constant, pH 1.8
Outline: (§2)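 Purified polyHis-tagged protein (Ni-NTA resin, then size exclusion chromatography) at a fixed amount, titrated at pH 1.8 with varying initial concentrations of molybdate, tungstate, chromate or perrhenate. Significance was p < 0.05 versus wild-type protein for the same metal.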

[5] = test system: AFWP (engineered A. ferrooxidans overexpressing wild-type ModA/WtpA); experiment: Metal binding by cells in synthetic metal solutions; assay type: cell-based; settings: for binding capacity / fold higher binding capacity compared to wild-type cells: pH 1.8; for binding capacity to other oxyanion metals: Figure S6
[6] = test system: wild-type (AF) A. ferrooxidans cells; assay type: cell-based; settings: for binding capacity: 1 mM mixed metal solution, pH 1.8
[7] = target: mutant ModA/WtpA protein; experiment: Quenching of intrinsic tryptophan fluorescence, Langmuir isotherm fit; assay type: binding, A. ferrooxidans; settings: pH 1.8; for Kd: read-out: dissociation constant, mutant protein
Outline: as §2

[8] = test system: AFMP (engineered A. ferrooxidans expressing mutant ModA/WtpA); experiment: Metal binding by cells in synthetic metal solutions; assay type: cell-based; settings: for binding capacity to other oxyanion metals: Figure S6
[9] = test system: wild-type ModA/WtpA protein (AFE_1498); experiment: Metal binding in vitro by purified protein; set-up: species or system A. ferrooxidans; settings: pH 1.8, 1:1 molar ratio
Outline: (§3)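 Purified polyHis-tagged protein (Ni-NTA resin, then size exclusion chromatography; about 35 kDa on SDS-PAGE). It was incubated 1 h at pH 1.8 with a solution of one oxyanion: molybdate, tungstate, chromate or perrhenate. Binding efficiency was taken after the incubation. Error bars are one standard deviation, and p < 0.05 versus wild-type protein for the same metal.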

[10] = test system: mutant (G9C/A166C) ModA/WtpA protein; experiment: Metal binding in vitro by purified protein; set-up: species or system A. ferrooxidans; settings: pH 1.8, 1:1 molar ratio
Outline: as §3

[11] = test system: AFWP cells; experiment: Metal recovery from porphyry molybdenite processing concentrate; assay type: cell-based, A. ferrooxidans; settings: pH 1.6; for efficiency of recovery: diluted acidic wastewater from molybdenite processing
Outline: as §1

[12] = 1 mM mixed metal solution, pH 1.8
[13] = 1 mM pure metal solution, pH 1.8
[14] = diluted process concentrate, pH 1.6

Row | Compound | pKa ([3]; ref [4],[47]) | Kd [4] [µM] | binding capacity ([5]; 1 mM mixed metal solution) [fg/cell] | binding capacity ([5]; 1 mM pure metal solution) [fg/cell] | fold higher binding capacity compared to wild-type cells ([5]; 1 mM pure metal solution) [fold] | binding capacity ([6]; wild-type AF) [fg/cell] | Kd [7] [µM] | binding capacity [8, 12] [fg/cell] | binding capacity [8, 13] [fg/cell] | fold higher binding capacity compared to wild-type cells [8, 13] [fold] | binding efficiency (bound) [9] | binding efficiency (bound) [10] | further results
1 | [As] [arsenic] | – | – | – | – | – | – | – | – | – | – | – | – | binding during reactions with process concentrate [1]: nonspecific binding; binding during reactions with process concentrate [2]: nonspecific binding
2 | [Se] [selenium] | – | – | – | – | – | – | – | – | – | – | – | – | binding during reactions with process concentrate [1]: nonspecific binding; binding during reactions with process concentrate [2]: nonspecific binding
3 | [O]=[Cr](=[O])([O-])[O-] [chromate] | 6.5 | 0.5 ± 0.11 | 0.06 | 0.6 | 1.3 | 0.03 | 0.48 ± 0.07 | 0.07 | 0.6 | 1.3 | nearly all | nearly all | –
4 | [O]=[Re](=[O])(=[O])[O-] [perrhenate] | – | 1 ± 0.1 | – | – | – | – | 0.16 ± 0.03 | – | 1.3 | 5 | 1.4% | 93% | efficiency of recovery [1]: 1.7 ± 0.1%; efficiency of recovery ([2]; pH 1.6): 5.7 ± 0.1%*^,**; fold more recovered than wild-type and AFWP cells [2, 14]: 3 fold; pKa ([3]; ref [47]): −1.25; efficiency of recovery [11]: 1.9 ± 0.2%*^,**; fold lower Kd (higher affinity) of mutant protein than wild-type protein [7]: 6 fold; fold higher binding capacity than wild-type AF and AFWP cells [8, 12]: 2.7 fold; fold higher binding capacity compared to AFWP cells [8, 13]: 2 fold
5 | O=[As][O-].[Na+] [arsenite] | – | – | – | – | – | – | – | – | – | – | – | – | binding capacity to other oxyanion metals [5]: did not show significant binding capacity; binding capacity to other oxyanion metals [6]: did not show significant binding capacity; binding capacity to other oxyanion metals [8]: did not show significant binding capacity
6 | phosphate | – | – | – | – | – | – | – | – | – | – | – | – | binding capacity to other oxyanion metals [5]: did not show significant binding capacity; binding capacity to other oxyanion metals ([6]; wild-type AF, Figure S6): did not show significant binding capacity; binding capacity to other oxyanion metals [8]: did not show significant binding capacity
7 | [O]=[W](=[O])([O-])[O-] [tungstate] | 6.7 | 0.49 ± 0.11 | 0.02 | 0.23 | 2 | – | 0.36 ± 0.06 | 0.04 | 0.24 | 2 | nearly all | nearly all | –
8 | [Fe+2] [iron] | – | – | 0.04 | – | – | 0.04 | – | 0.04 | – | – | 1.7 ± 0.3% | 1.3 ± 0.5% | –
9 | [O]=[Mo](=[O])([O-])[O-] [molybdate] | 3.8 | 0.32 ± 0.03 | 5.9 | 18 | 1.4 | 3.6 | 0.15 ± 0.01 | 8.4 | 18 | 1.4 | nearly all | nearly all | efficiency of recovery [1]: 6.0 ± 0.1%; efficiency of recovery ([2]; pH 1.6): 12 ± 1%; fold more recovered compared to wild-type AF cells [2, 14]: 2 fold; efficiency of recovery [11]: 12 ± 1%; fold more recovered compared to wild-type AF cells ([11]; diluted process concentrate): 2 fold; fold lower Kd (higher affinity) of mutant protein than wild-type protein [7]: 2 fold
